Active and inactive are the calls of the source. The calls are words filed in the database; no cut-off is given here.
Assays:
[1] = target: T1, Tyrosine-protein phosphatase non-receptor type 1 (Homo sapiens) (UniProt P18031); assay: Inhibition of PTP1B assessed as p-nitrophenolate ion production at 100 uM pretreated for 10 mins measured after 30 mins
T1 sequence (whole entry): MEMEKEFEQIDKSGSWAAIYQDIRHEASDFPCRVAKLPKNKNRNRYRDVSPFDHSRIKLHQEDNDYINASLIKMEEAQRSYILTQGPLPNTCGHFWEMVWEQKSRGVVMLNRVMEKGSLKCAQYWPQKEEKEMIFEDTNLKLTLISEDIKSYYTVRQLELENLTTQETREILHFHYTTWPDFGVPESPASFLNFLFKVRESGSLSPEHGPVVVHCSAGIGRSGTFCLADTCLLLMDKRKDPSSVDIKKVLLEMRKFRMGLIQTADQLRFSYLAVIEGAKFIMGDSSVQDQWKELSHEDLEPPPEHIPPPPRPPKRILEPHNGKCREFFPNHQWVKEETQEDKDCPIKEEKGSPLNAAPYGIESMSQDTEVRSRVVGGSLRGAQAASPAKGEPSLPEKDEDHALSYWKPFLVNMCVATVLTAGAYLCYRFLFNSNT
Procedure, shortened: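 PTP1B was preincubated 10 min with compound, with and without 0.01% Triton X-100. Substrate was 10 mM pNPP in 50 mM HEPES pH 7.0 with 1 mM DTT and 2 mM EDTA. After 30 min at 37 °C the reaction was stopped with 0.1 N NaOH and A410 was read. Product was calculated with ε 1.78×10⁴ M⁻¹cm⁻¹. Sodium orthovanadate served as standard. IC50 came from dose–response curves.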

[2] = target: Dipeptidyl peptidase 4 (Homo sapiens) (UniProt P27487); assay: Inhibition of DPP4 at 100 uM after 15 mins by spectrofluorimeter
Dipeptidyl peptidase 4 (Homo sapiens), sequence (P27487 whole entry, looked up): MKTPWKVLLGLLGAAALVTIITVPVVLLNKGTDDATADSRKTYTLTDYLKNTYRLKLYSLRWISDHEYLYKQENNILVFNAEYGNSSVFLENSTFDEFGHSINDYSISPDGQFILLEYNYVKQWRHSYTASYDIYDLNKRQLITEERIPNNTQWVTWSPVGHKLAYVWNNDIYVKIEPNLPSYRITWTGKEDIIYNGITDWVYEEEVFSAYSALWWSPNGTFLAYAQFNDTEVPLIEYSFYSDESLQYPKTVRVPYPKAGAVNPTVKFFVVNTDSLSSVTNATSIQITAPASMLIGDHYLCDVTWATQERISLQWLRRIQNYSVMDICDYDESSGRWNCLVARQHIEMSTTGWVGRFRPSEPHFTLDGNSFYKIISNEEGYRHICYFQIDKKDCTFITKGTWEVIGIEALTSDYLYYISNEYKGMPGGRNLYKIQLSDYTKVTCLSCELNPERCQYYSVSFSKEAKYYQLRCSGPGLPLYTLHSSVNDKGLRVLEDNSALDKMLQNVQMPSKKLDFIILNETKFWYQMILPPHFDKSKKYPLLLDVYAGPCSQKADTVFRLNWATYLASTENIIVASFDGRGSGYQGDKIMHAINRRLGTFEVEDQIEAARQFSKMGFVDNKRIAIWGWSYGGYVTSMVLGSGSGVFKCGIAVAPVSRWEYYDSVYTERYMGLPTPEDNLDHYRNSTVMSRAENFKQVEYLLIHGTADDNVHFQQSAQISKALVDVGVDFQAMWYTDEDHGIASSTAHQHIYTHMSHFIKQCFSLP
Procedure, shortened: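 DPP-IV activity was measured at 37 °C as Gly-Pro-AMC (30 µM) cleavage in Tris–HCl pH 7.4 with test compound. Fluorescence was read at excitation 355 nm and emission 460 nm. The initial rate was taken over the first 15 min.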

[3] = Inhibition of alpha-glucosidase at 100 uM after 3 mins
Procedure, shortened: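 α-Glucosidase (0.1 mg/mL, purified) was assayed in 67 mM sodium phosphate pH 6.8 with 1.0 mg/mL glutathione. The reaction was started with 3.0 mg/mL pNPG and followed at 405 nm every 30 s for 3 min.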

[4] = Inhibition of glycogen phosphorylase assessed as […] phosphate release at 100 uM after 30 mins
Procedure, shortened: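 Glycogen phosphorylase was incubated with glycogen, glucose-1-phosphate, NaF and 5′-AMP for 30 min at 37 °C. The reaction was stopped with 10% TCA and 0.1 M sodium acetate. Samples were held overnight at 4 °C, then released Pi was measured.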

[5] = target: T2, Glucose-6-phosphatase catalytic subunit 1 (Homo sapiens) (UniProt P35575); assay: Inhibition of glucose-6-phosphatase assessed as inositol phosphate release at 100 uM after 30 mins; settings: in the assay text read “inorganic phosphate” for “inositol phosphate”
T2 sequence (whole entry): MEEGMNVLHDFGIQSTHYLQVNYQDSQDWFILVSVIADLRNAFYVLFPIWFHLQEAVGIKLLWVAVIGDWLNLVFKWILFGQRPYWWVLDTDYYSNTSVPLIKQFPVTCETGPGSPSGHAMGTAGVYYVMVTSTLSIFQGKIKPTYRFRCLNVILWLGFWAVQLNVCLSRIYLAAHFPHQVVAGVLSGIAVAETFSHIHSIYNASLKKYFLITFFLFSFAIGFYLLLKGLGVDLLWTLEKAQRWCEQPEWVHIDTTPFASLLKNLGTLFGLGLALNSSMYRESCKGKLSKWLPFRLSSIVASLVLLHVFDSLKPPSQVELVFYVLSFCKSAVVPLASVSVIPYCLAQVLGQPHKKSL
Procedure, shortened: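 Glucose-6-phosphatase was assayed in 0.3 M citrate pH 6.0 with 28 mM EDTA, 14 mM NaF, 200 mM glucose-6-phosphate and enzyme protein. After 30 min at 37 °C the reaction was stopped with 10% TCA. Activity was expressed as µmol Pi released per min per mg protein.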

Rattus norvegicus [6] = assay: Antihyperglycemic activity in Charles Foster-Wistar albino rat sucrose loaded model assessed as decrease of blood glucose level at 100 mg/kg, po administered 30 mins before glucose challenge measured up to 120 mins by glucometer; type: functional; settings: in the assay text read “Sprague-Dawley” for “Charles Foster-Wistar”
Procedure, shortened: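 Sprague–Dawley male rats with blood glucose 60–80 mg/dl, 5–6 per group, received 100 mg/kg orally as a suspension in 1.0% gum acacia; controls received vehicle. Sucrose 10.0 g/kg was given orally 30 min later. Glucose was read by glucometer at 30, 60, 90 and 120 min. Food was withheld. Percent activity came from AUC versus control.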

Rattus norvegicus [7] = assay: Antihyperglycemic activity in Sprague-Dawley albino rat streptozotocin-induced beta-cell damaged diabetic model assessed as decrease of blood glucose level at 100 mg/kg, po administered 30 mins before glucose challenge measured after 24 hrs by glucometer; type: functional; design: scale not given: the % may be the effect or the level left
Procedure, shortened: (§1)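 Rats were made diabetic with streptozotocin 60 mg/kg ip in 100 mM citrate pH 4.5 after an overnight fast. Animals with glucose 144–270 mg/dl at 48 h were used, 5–6 per group. Compounds were given 100 mg/kg orally in 1.0% gum acacia. Sucrose 2.5 g/kg followed 30 min later. Glucose was read by glucostrips up to 300 min and at 24 h. Non-responders were excluded. Percent activity came from AUC versus control.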

Rattus norvegicus [8] = assay: Antihyperglycemic activity in Sprague-Dawley albino rat streptozotocin-induced beta-cell damaged diabetic model assessed as decrease of blood glucose level at 100 mg/kg, po administered 30 mins before glucose challenge measured after 5 hrs by glucometer; type: functional; design: scale not given: the % may be the effect or the level left; procedure, shortened: as §1

CC1(C)CC(=O)c2c(-c3ccc(Cl)cc3)cc(-c3ccccc3)nc2C1
inhibition [1]: 18.6% | inhibition [2]: 29.4% | inhibition [3]: inactive | inhibition [4]: 13.8% | inhibition [5]: 11.3% | Activity (Rattus norvegicus [6]; Sprague-Dawley albino): inactive

CCOC(=O)C1=CC(c2ccccc2)C2=C(CC(C)(C)CC2=O)N1 (stereo unspecified)
inhibition [1]: 43.3% | inhibition [2]: inactive | inhibition [3]: inactive | inhibition [4]: 49.5% | inhibition [5]: inactive | Activity (Rattus norvegicus [7]): 11.3% | Activity (Rattus norvegicus [8]): 7.1% | Activity (Rattus norvegicus [6]): 16.6%

COc1ccc(C2=CC(c3ccccc3)C3=C(CC(C)(C)CC3=O)N2)cc1 (stereo unspecified)
inhibition [1]: 53.4% | inhibition [2]: inactive | inhibition [3]: 22.4% | inhibition [4]: 18.4% | inhibition [5]: 8.34% | Activity (Rattus norvegicus [7]): 11.7% | Activity (Rattus norvegicus [8]): 11.9% | Activity (Rattus norvegicus [6]): 17.3%

SODIUM ORTHOVANAD
inhibition [2]: 57.8%

CC1(C)CC(=O)C2=C(C1)NC(C(=O)O)=CC2c1ccc(F)cc1 (stereo unspecified)
inhibition [1]: 27% | inhibition [2]: inactive | inhibition [3]: 1.4% | inhibition [4]: 46.6% | inhibition [5]: 16.8% | Activity (Rattus norvegicus [7]): 23.6% | Activity (Rattus norvegicus [8]): 27.8% | Activity (Rattus norvegicus [6]): 38.7%

COc1ccc(-c2cc(-c3ccccc3)nc3c2C(=O)CC(C)(C)C3)cc1
inhibition [1]: 9.1% | inhibition [2]: 22% | inhibition [3]: inactive | inhibition [4]: 31.1% | inhibition [5]: inactive | Activity (Rattus norvegicus [6]; Sprague-Dawley albino): inactive

CCOC(=O)C1(O)CC(c2ccccc2)C2=C(CC(C)(C)CC2=O)O1 (stereo unspecified)
inhibition [1]: 21.3% | inhibition [2]: inactive | inhibition [3]: inactive | inhibition [4]: inactive | inhibition [5]: inactive | Activity (Rattus norvegicus [6]; Sprague-Dawley albino): inactive

Cc1ccc(C2=CC(c3ccccc3)C3=C(CCCC3=O)N2)cc1 (stereo unspecified)
inhibition [1]: 33.3% | inhibition [2]: 18.8% | inhibition [3]: 8.3% | inhibition [4]: inactive | inhibition [5]: 27.7% | Activity (Rattus norvegicus [6]): 13.4%

CCOC(=O)C1(O)CC(c2ccc(Cl)cc2)C2=C(CC(C)(C)CC2=O)O1 (stereo unspecified)
inhibition [1]: 16.5% | inhibition [2]: inactive | inhibition [3]: inactive | inhibition [4]: 7.6% | inhibition [5]: inactive | Activity (Rattus norvegicus [6]; Sprague-Dawley albino): inactive

CCOC(=O)C1=CC(c2ccc(OC)cc2)C2=C(CC(C)(C)CC2=O)N1 (stereo unspecified)
inhibition [1]: 66.7% | inhibition [2]: 16.5% | inhibition [3]: inactive | inhibition [4]: 40.4% | inhibition [5]: 23.8% | Activity (Rattus norvegicus [6]): 12.9%

CC1(C)CC(=O)c2c(-c3ccc(F)cc3)cc(-c3ccccc3)nc2C1
inhibition [1]: 7.9% | inhibition [2]: 13.1% | inhibition [3]: inactive | inhibition [4]: 20.3% | inhibition [5]: 11.1% | Activity (Rattus norvegicus [6]; Sprague-Dawley albino): inactive

CCOC(=O)C1(O)CC(c2ccc(OC)cc2)C2=C(CC(C)(C)CC2=O)O1 (stereo unspecified)
inhibition [1]: 13.6% | inhibition [2]: inactive | inhibition [3]: inactive | inhibition [4]: inactive | inhibition [5]: inactive | Activity (Rattus norvegicus [6]; Sprague-Dawley albino): inactive

CCOC(=O)C1=CC(c2ccc(Cl)cc2)C2=C(CC(C)(C)CC2=O)N1 (stereo unspecified)
inhibition [1]: 53.8% | inhibition [2]: 12.5% | inhibition [3]: inactive | inhibition [4]: 56.7% | inhibition [5]: 11.3% | Activity (Rattus norvegicus [6]): 11.4%

CN(C)C(=N)NC(=N)N [METFORMIN]
Activity (Rattus norvegicus [7]): 20.2% | Activity (Rattus norvegicus [8]): 18% | Activity (Rattus norvegicus [6]): 13.5%

CCOC(=O)C1(O)CC(c2ccc(Br)cc2)C2=C(CC(C)(C)CC2=O)O1 (stereo unspecified)
inhibition [1]: 4.7% | inhibition [2]: inactive | inhibition [3]: inactive | inhibition [4]: 12.3% | inhibition [5]: inactive | Activity (Rattus norvegicus [6]; Sprague-Dawley albino): inactive

COc1ccc(Cl)cc1C(=O)NCCc1ccc(S(=O)(=O)NC(=O)NC2CCCCC2)cc1 [GLYBURIDE]
Activity (Rattus norvegicus [7]): 28.4% | Activity (Rattus norvegicus [8]): 25.6% | Activity (Rattus norvegicus [6]): 32.5%
